How the values were obtained:
[1] = target: T1, Alpha-1B adrenergic receptor (Rattus norvegicus) (UniProt P15823); experiment: Antagonism of Alpha-1B adrenergic receptor subtype (-)-phenylephrine-induced contraction of rat spleen; assay type: functional, tissue-based
T1 sequence (whole entry): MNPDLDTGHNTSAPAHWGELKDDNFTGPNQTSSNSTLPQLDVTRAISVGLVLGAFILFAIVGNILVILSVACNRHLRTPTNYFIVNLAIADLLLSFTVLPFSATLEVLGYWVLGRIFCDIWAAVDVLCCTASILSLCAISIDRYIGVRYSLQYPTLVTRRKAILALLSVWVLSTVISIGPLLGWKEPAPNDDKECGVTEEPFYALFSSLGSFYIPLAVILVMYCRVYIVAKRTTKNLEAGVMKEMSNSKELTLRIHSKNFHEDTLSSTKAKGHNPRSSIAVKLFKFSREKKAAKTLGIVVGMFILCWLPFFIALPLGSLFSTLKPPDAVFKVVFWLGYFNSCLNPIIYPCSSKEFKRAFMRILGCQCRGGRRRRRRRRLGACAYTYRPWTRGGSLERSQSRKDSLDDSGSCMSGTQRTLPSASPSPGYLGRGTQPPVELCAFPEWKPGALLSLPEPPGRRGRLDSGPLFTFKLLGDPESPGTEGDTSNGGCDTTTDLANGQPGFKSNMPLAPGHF
Summary of the method: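 Rat spleen, isometric cumulative (–)-phenylephrine curves at 30-min intervals; first discarded, second taken as control. Antagonist was equilibrated 30 min before the next curve.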

[2] = target: T1, Alpha-1B adrenergic receptor (Rattus norvegicus); experiment: Eudisimic ratio(ER) is the antilog of the defference between the pKb and pD2 values against alpha-1B-adrenoceptor subtype; assay type: functional
Summary of the method: (§1)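 Eudismic ratio is the antilog of the difference between the pKb (functional α1 tissue assays) or pD2 (5-HT1A [35S]GTPγS stimulation) of the eutomer and that of its distomer.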

[3] = target: T2, Alpha-1A adrenergic receptor (Rattus norvegicus) (UniProt P43140); experiment: Antagonist activity against Alpha-1A adrenergic receptor (-)-noradrenaline-induced contraction of rat prostatic vas deferens; assay type: functional, tissue-based
T2 sequence (whole entry): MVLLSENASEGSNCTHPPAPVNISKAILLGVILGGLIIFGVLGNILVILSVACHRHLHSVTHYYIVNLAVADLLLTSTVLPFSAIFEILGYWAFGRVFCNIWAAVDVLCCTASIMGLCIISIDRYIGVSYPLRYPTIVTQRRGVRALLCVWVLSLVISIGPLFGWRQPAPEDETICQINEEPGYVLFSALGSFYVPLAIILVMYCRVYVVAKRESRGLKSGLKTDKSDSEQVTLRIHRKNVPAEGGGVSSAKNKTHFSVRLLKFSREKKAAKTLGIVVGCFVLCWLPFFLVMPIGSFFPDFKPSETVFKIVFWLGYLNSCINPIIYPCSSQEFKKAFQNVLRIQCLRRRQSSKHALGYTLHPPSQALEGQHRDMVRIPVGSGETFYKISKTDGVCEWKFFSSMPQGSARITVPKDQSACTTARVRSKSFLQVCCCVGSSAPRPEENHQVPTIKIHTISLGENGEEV
Summary of the method: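 Isolated rat prostatic vas deferens with 0.01 μM desipramine in the bath. Isotonic cumulative (–)-noradrenaline curves were run at 30-min intervals: first discarded, second as control, then antagonist equilibrated 30 min before a new curve. pKb by Arunlakshana–Schild from dose ratios of EC50, at 2–3 antagonist concentrations, each tested four times.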

[4] = target: T3, 5-hydroxytryptamine receptor 1A (Homo sapiens, UniProt P08908); experiment: Displacement of [3H]8-hydroxy-2-(di-n-propylamino)tetralin from human 5-hydroxytryptamine 1A receptor
T3 sequence (P08908 whole entry): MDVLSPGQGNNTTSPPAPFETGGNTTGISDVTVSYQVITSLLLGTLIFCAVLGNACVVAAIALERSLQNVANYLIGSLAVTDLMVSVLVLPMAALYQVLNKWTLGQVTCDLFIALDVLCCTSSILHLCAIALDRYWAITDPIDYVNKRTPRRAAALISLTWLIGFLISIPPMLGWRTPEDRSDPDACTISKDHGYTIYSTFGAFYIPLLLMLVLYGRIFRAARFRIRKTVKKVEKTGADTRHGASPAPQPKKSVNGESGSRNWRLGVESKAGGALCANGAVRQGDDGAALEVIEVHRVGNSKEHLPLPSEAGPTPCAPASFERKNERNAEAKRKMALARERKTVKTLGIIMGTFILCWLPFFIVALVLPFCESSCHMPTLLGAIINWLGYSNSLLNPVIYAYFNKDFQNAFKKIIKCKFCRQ
Summary of the method: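 Membranes of HeLa cells stably transfected with human 5-HT1A (genomic clone G-21), in 50 mM Tris-HCl pH 7.4, 2.5 mM MgCl2, 10 μM pargiline. […] Nonspecific binding defined with 10 μM 5-HT. Filtration, scintillation counting. Ki by Cheng–Prusoff; 2–3 experiments in triplicate.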

[5] = target: Serotonin 2 (5-HT2) receptor (Rattus norvegicus, UniProt P30994+P08909+P14842); experiment: Displacement of [3H]ketanserin from rat brain 5-hydroxytryptamine 2 receptor
Summary of the method: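 Rat cerebral cortex membranes (male Sprague–Dawley) in Tris-HCl pH 7.4 with 10 μM pargiline and 0.1% ascorbic acid were incubated 20 min at 37 °C with 0.7–1.3 nM [3H]ketanserin (5-HT2A). Nonspecific binding was defined by 2 μM ketanserin. Bound label was counted after filtration, and Ki was derived by Cheng–Prusoff.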

[6] = target: T2, Alpha-1A adrenergic receptor (Rattus norvegicus); experiment: Eudisimic ratio(ER) is the antilog of the defference between the pKb and pD2 values against Alpha-1A adrenergic receptor; summary of the method: as §1
[7] = target: T4, Alpha-1D adrenergic receptor (Homo sapiens, UniProt P25100); experiment: Ability to displace [3H]prazosin from human cloned Alpha-1D adrenergic receptor
T4 sequence (P25100 whole entry): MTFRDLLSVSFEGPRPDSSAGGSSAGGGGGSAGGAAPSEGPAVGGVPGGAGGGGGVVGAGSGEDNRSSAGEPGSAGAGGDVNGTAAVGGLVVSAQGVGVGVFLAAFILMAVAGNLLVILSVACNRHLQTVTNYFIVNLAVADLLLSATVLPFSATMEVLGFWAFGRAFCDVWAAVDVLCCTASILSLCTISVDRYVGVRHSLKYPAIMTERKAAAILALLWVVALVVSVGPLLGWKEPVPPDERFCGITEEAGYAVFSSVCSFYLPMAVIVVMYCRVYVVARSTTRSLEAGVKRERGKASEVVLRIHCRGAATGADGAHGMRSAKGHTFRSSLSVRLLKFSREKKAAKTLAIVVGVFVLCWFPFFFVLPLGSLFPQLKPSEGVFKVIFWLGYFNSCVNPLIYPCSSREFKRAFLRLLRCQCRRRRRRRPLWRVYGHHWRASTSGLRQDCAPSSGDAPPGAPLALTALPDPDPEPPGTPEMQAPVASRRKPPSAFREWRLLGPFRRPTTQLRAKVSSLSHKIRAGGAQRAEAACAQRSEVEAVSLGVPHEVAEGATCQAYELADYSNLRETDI
Summary of the method: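 Competition binding at cloned human α1 subtypes stably expressed in CHO cells: membranes (30 μg protein) incubated 30 min at 25 °C in 50 mM Tris-HCl pH 7.4 with 0.1–0.4 nM [3H]prazosin and competitor (1 pM–10 μM). Nonspecific binding with 10 μM phentolamine; filtration and scintillation counting. Ki by Cheng–Prusoff; 2–3 experiments in triplicate.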

SMILES | pKb [1] | ER [2] | pKb [3] | Ki [4] [nM] | Log Ki [5] | ER [6] | Ki [7] [nM]
O[C@H]1[C@@H](NC[C@H]2COc3ccccc3O2)CC[C@@H]1Oc1ccccc1 | 5.79 | 11 | 5.65 | 0.832 | < -6 | – | –
O[C@@H]1[C@H](NC[C@@H]2COc3ccccc3O2)CC[C@H]1Oc1ccccc1 | 6.83 | – | 6.1 | 22.4 | – | – | –
O[C@H]1[C@@H](NC[C@@H]2COc3ccccc3O2)CC[C@@H]1Oc1ccccc1 | 5.44 | – | < 5 | 3.72 | – | – | –
O[C@@H]1[C@H](NC[C@H]2COc3ccccc3O2)CC[C@H]1Oc1ccccc1 | 7.13 | 49 | 6.55 | 5.5 | < -6 | > 35 | 7.94

From ChEMBL document CHEMBL1132183 (J Med Chem, 1999)
